Calls of active or inactive are those of the source. No cut-off for these calls is given here.
Columns and labels:
Helicobacter pylori = test: Antibacterial activity against Helicobacter pylori 26695 ATCC 700392 measured after 72 hrs; format: functional, organism-based; settings: 26695 ATCC 700392, 72 h
Outline: (§1)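 Bacterial growth inhibition measured by 96-well plate liquid culture. IC50 values taken as reported for each organism.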

[1] = target: T1, Aminodeoxyfutalosine synthase (Thermus thermophilus (strain HB8 / ATCC 27634 / DSM 579), UniProt Q5SK48); test: Inhibition of N-terminal His6-tagged Thermus thermophilus HB8 MqnE expressed in Escherichia coli BL21 (DE3) co-expressing [4Fe-4S]2+ cluster using 3-(1-carboxyvinyloxy)benzoic acid as substrate preincubated for 15 mins in presence of SAM and substrate followed by Ti(3+)citrate addition and measured by discontinuous HPLC analysis
T1 sequence (Q5SK48 whole entry): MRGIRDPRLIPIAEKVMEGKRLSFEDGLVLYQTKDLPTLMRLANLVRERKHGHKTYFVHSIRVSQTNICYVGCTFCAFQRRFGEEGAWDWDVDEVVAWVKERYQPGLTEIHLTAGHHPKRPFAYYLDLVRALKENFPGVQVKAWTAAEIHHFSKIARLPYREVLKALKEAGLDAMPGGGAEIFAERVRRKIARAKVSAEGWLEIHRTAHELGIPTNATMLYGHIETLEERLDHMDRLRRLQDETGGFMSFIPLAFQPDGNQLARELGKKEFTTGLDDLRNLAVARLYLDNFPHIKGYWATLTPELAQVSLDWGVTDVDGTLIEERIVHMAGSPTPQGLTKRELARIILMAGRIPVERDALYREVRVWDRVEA
Outline: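 [4Fe-4S]2+-reconstituted T. thermophilus MqnE preincubated with a range of inhibitor concentrations plus excess SAM and substrate 1. Reaction started by reducing the enzyme with Ti(III) citrate. Aminofutalosine formation followed by discontinuous HPLC. Normalized relative initial rates plotted against inhibitor concentration to give IC50. Where IC50 fell within 5-fold of enzyme concentration, Ki fitted with the Morrison tight-binding equation.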

[2] = Antibacterial activity against Campylobacter jejuni ATCC 33560 AS-83-79 measured after 16.4 hrs; format: functional, Campylobacter jejuni subsp. jejuni; outline: as §1
[3] = target: T2, Aminodeoxyfutalosine synthase (Thermus thermophilus (strain HB8 / ATCC 27634 / DSM 579)) (UniProt Q5SK48); test: Reversible inhibition of N-terminal His6-tagged Thermus thermophilus HB8 MqnE expressed in Escherichia coli BL21 (DE3) co-expressing [4Fe-4S]2+ cluster assessed as restoration of enzyme activity at 2 mM using 3-(1-carboxyvinyloxy)benzoic acid as substrate preincubated for 1 hr in presence of SAM, substrate and Ti(3+)citrate followed by compound washout and subsequent addition of SAM, substrate and Ti(3+)citrate measured after 1 hr by HPLC analysis
T2 sequence (whole entry): T1 sequence (Q5SK48 whole entry)
Outline: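 Reversibility test: MqnE preincubated with inhibitor for 1 h, inhibitor then removed by gel filtration, and enzyme activity compared for restoration.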

Row | IC50 (Helicobacter pylori) | IC50 [2] | Structure (SMILES) | IC50 [1] | inhibition [3] | Ki [1]
1 | 16100 nM | 83.3 µM | Nc1ncnc2c1ncn2[C@@H]1O[C@H](CCC(Cc2cccc(C(=O)O)c2)C(=O)O)[C@@H](O)[C@H]1O (some centres not stated) | 839 µM |  | 
2 | 260 nM | 1.9 µM | CN[C@@H]1[C@@H](O)[C@@H](O[C@@H]2[C@@H](O)[C@H](O[C@H]3O[C@H]([C@@H](C)N)CC[C@H]3N)[C@@H](N)C[C@H]2N)OC[C@]1(C)O [GENTAMICIN C2] |  |  | 
3 | 12 nM | 1.4 µM | CCCCSC[C@H]1CN(Cc2c[nH]c3c(N)ncnc23)C[C@@H]1O |  |  | 

Row | Structure (SMILES) | IC50 (Helicobacter pylori) | IC50 [2] | IC50 [1] | inhibition [3] | Ki [1]
4 | C=C(Cc1cccc(C(=O)O)c1)C(=O)O | 1800 nM | 13.6 µM | 38.7 µM | Active | 3.1 µM
